Screening results: PubChem, several laboratories
Shown are actives, neighbours in structure and some others; about 2.2% of the full set was active somewhere.
GAA850 FXN act = increases GAA850 frataxin promoter reporter activity; HEK293 lucGAA850 FXN promoter luciferase reporter, 24 h; percent of 10 µM SAHA response; activation, % at 6 µM; actives 0.56% (n = 360,000);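 active = activation above the average of all compounds screened plus 3 SD, cutoff fixed separately per campaign, cut at about 7.5% in these data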;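 also: 0% = DMSO wells and 100% = 10 µM SAHA wells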
V-ATPase pHluor = yeast V-ATPase proton transport regulation by pHLuorin; S. cerevisiae, pHLuorin cytosolic pH fluorescence; response, % at 10 µM; actives 0.37% (n = 350,000); in the data active = response mostly above about 7.3%, no sharp cut-off; inactive = mostly below about 5.4%; also: actives read high
NR2E3 ag-1 = NR2E3 (human) agonism; Q9Y5X4; GST-NR2E3/biotin-RetCOR TR-FRET, 1536-well; inhibition of corepressor binding, % at 4.78 µM; actives 0.12% (n = 320,000); AID 2300;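 active = percent inhibition above the cutoff of mean plus 3 SD of all tested compounds, set per screening campaign, cut at about 20% in these data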;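 also: 0% = DMSO wells and 100% = biotin wells as full block of FRET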
Target sequence (Q9Y5X4 whole entry, looked up): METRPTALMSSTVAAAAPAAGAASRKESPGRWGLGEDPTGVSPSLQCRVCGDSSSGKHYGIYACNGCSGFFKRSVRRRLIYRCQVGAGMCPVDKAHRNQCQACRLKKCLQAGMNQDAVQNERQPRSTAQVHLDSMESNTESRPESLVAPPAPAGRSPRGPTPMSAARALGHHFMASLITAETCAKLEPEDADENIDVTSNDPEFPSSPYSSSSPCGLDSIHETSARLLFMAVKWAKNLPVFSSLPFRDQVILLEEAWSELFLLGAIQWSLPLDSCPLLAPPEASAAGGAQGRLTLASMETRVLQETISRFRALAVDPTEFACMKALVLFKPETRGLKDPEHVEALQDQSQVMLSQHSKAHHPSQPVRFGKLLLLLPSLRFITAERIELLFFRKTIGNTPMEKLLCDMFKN
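Material: NR2E3–RetCOR corepressor complex / Incubation: Compound–protein incubation for 5 h at 4 °C / Dosing: compound at 4.8 µM, single dose / Detection: time-resolved FRET / Benchmarks: high control biotin, low control 0.6% DMSO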
HIV Env fusion = inhibitors of HIV Env-mediated cell fusion; HeLa-JRFL Env/CEM21 cell fusion, luciferase; inhibition, % at 12.3 µM; actives 1.1% (n = 360,000);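 active = mean replicate inhibition score of at least 50 and every replicate individually at or above 50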;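 also: 0% = plate neutral controls and 100% = maraviroc near 300 nM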
NR2E3 ag-2 = human photoreceptor-specific nuclear receptor agonism. Q9Y5X4. CHO-S Gal4-NCOR/VP16-NR2E3 two-hybrid, luciferase. inhibition of corepressor binding, % at 3.98 µM. actives 0.35% (n = 360,000);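 active = inhibition above the mean of all tested compounds plus 3 SD, cut at about 70% in these data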;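 also: 0% = DMSO with NR2E3 transfected cells and 100% = cells lacking NR2E3 construct; higher means lower luciferase signal from less NR2E3 corepressor binding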
GalR3 antag = human GalR3 antagonism | AID 651719 | actives 0.44% (n = 360,000) | inhibition, % at 3 µM | O60755 | HEK293 GalR3-CNG cAMP membrane potential fluorescence; galR3 body fused to GalR1 C-terminus;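 active = inhibition above the screen-wide average plus 3 SD, cut at about 13% in these data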;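 also: forskolin and galanin both at EC90 stimulate the cells; cAMP rise reported by CNG channel membrane potential dye signal; 0% = forskolin plus galanin with DMSO and 100% = forskolin alone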
Target sequence (O60755 1-299 limits assumed): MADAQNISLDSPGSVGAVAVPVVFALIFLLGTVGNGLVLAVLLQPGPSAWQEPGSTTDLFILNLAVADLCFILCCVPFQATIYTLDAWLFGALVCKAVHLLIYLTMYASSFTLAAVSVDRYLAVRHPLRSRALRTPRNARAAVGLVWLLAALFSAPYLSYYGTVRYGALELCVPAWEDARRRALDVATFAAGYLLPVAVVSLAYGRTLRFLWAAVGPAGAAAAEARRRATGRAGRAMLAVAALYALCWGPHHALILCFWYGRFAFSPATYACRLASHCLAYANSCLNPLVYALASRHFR
GAA30 counter = GAA30 FXN promoter activation counter-screen; shares compounds with GAA850 FXN act; AID 588350; HEK293 lucGAA30 FXN promoter luciferase, 24 h; DMSO = 0%, 5 µM ipriflavone = 100%; actives 66% (n = 1,900); activation, % at 6 µM;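 active = mean activation above the mean of solvent-only control wells plus 3 SD, cut at about 22% in these data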;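 also: counterscreen of GAA850 promoter hits where activity marks nonselective or luminescence artifacts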
GAA850 confirm = GAA850 FXN promoter activation confirmation | shares compounds with GAA850 FXN act | HEK293 lucGAA850 FXN promoter luciferase reporter, 24 h; 100% = activation by SAHA | activation, % at 6 µM | actives 86% (n = 1,900) | AID 588351;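 active = mean activation above a set limit taken from the primary screen, cut at about 8% in these data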;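 also: 0% = DMSO wells and 100% = 10 µM SAHA wells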
NR2E3 ag confirm = NR2E3 agonism confirmed in two-hybrid assay | CHO-S mammalian two-hybrid NR2E3-NCOR, luciferase luminescence | AID 624378 | actives 51% (n = 2,300) | inhibition, % at 3.98 µM | shares compounds with NR2E3 ag-2;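 active = average inhibition above a cutoff equal to the mean inhibition of all tested compounds plus one SD, cut at about 70% in these data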;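 also: 0% = DMSO in NR2E3 cells and 100% = DMSO in cells lacking NR2E3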
VP16 counter = counter-screen for NR2E3 agonists: GAL4-VP16 reporter inhibitors. shares compounds with NR2E3 ag-2. CHO-S GAL4-VP16 luciferase reporter, luminescence. inhibition, % at 3.98 µM. actives 29% (n = 2,300). AID 624379;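 active = mean inhibition above a cutoff equal to the average over all tested compounds plus one standard deviation, cut at about 70% in these data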;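 also: luciferase from a UAS reporter driven by GAL4-VP16 transactivation; 0% = DMSO with VP16-transfected cells and 100% = DMSO with cells lacking VP16; higher means less reporter light so more repression of VP16 activity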
GalR3 antag conf = confirmation of human galanin receptor 3 antagonists. inhibition, % at 3 µM. actives 59% (n = 1,600). shares compounds with GalR3 antag. HEK293 GalR3 CNG cAMP biosensor, membrane potential fluorescence; galR3 fused to GalR1 carboxy tail; challenged with forskolin and galanin at EC90;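 active = inhibition above the primary screen's cutoff, the mean inhibition of all screened compounds plus 3 SD, cut at about 13% in these data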;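 also: 0% = forskolin plus galanin and 100% = forskolin alone with DMSO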
HEK-CNG parental = parental cell agonism counter-screen for GalR3 antagonists; actives 10% (n = 1,600); shares compounds with GalR3 antag; HEK293-CNG parental cells, cAMP membrane potential fluorescence; normalised: DMSO wells 0%, forskolin wells 100%; activation, % at 3 µM; in the data active = activation above about 1.3%
* = called active by the depositor; i = inactive; ? = inconclusive; · = no result shown; [ ] = dose if it differs, or a comment.

SMILES | GAA850 FXN act | V-ATPase pHluor | NR2E3 ag-1 | HIV Env fusion | NR2E3 ag-2 | GalR3 antag | NR2E3 ag confirm | VP16 counter | others
N#Cc1cn(C2OC(CO)C(O)C2O)c2ncnc(N)c12 (centres undefined) | 14* | 8 | · | 85* | 98* | 68* | 100* | 83* | GAA30 counter=48*;GAA850 confirm=-4;GalR3 antag conf=76*;HEK-CNG parental=0
C[C@H]1CN([C@@H](C)CO)C(=O)CCCn2cc(nn2)CO[C@@H]1CN(C)C(=O)Oc1ccc2ccccc2c1 | · | · | · | -8[16.7 µM] | · | · | · | ·
O=[N+]([O-])[N-][n+]1cnn(Cc2ccc(Cl)cc2)c1 | 0 | 0 | 1 | 0 | -15 | -5 | · | ·
CC(C)NC(=O)N1[C@@H]2c3ccc(-c4cccc(C(=O)N(C)C)c4)c(=O)n3C[C@H]1[C@H](CO)[C@H]2C(=O)O | · | · | · | -6[16.7 µM] | · | · | · | ·
C[C@]12CC[C@H](O)C[C@H]1CC[C@@H]1[C@@H]2C[C@@H](O)[C@]2(C)[C@@H](C3=CC(=O)OC3)CC[C@]12O | -13 | 5 | 4 | -41 | -17 | 12 | · | ·
CCN1/C(=C/C=C/C2=[N+](CC)c3ccccc3C2(C)C)C(C)(C)c2ccccc21 | -14 | 0 | · | 36 | 104* | -21 | 98* | 94*
O=[N+]([O-])c1ccc(N(CCO)CCO)c2c1no[n+]2[O-] | -9 | 3 | · | i | 76* | -4 | 54 | 44
COc1cccc(-c2ccc3c(c2)C2c4cnnn4-c4ccccc4C(=O)N2CC3)c1 (centres undefined) | · | · | · | -84 | · | -5 | · | ·
CN(C)CCN(CC1CCCN(Cc2ccccc2F)C1)C(=O)Cc1c(F)cccc1F (centres undefined) | -2 | -1 | -1 | -4 | 2 | -11 | · | ·
Oc1c(Cl)cccc1Cc1cc(Cl)cc(Cl)c1O | -2 | 0 | · | 28 | 98* | 0 | 100* | 93*
CN(Cc1cccc(-c2ccncc2)c1)C(=O)Oc1ccccc1Cl | · | · | · | · | 88* | · | 73* | 77*
CCN(CC)C(=O)c1ccc(NC(=O)c2cccc(C(F)(F)F)c2)cc1 | 0 | 1 | 2 | 2 | -18 | 1 | · | ·
CC1CCC/C=C/C2CC(O)CC2C(O)/C=C/C(=O)O1 (centres undefined) | -6 | -2 | 2 | 107* | 83* | 3 | 99* | 56
C=C1C(=O)O[C@H]2[C@H]1[C@H](OC(=O)CC(=O)O[C@@H]1C[C@@H](C)[C@@H]3C=CC(=O)[C@@]3(C)[C@H]3OC(=O)C(=C)[C@H]13)C[C@@H](C)[C@H]1C=CC(=O)[C@]12C | -2 | 0 | 0 | -52 | 78* | 2 | 89* | 73*
CSc1ccc(CNC(C)C(O)c2ccccc2)cc1 (centres undefined) | 3 | 2 | -4 | -27 | -14 | -3 | · | ·
CC(N)C(=O)NC1C2C(=C(O)CC(O)C2O)C(=O)OC1(C)C(Cl)Cl (centres undefined) | -14 | -3 | · | 99* | 98* | -7 | 96* | 92*
COC(=O)C1=C(c2ccc(-c3ccccc3)c(F)c2)C[C@@H]2CC[C@H]1N2C(=O)N1CCCC1 | -8 | -2 | 2 | -4 | 71* | -8 | 54 | 56
N#Cc1c(Br)n(C2OC(CO)C(O)C2O)c2ncnc(N)c12 (centres undefined) | 0 | -1 | · | -1 | 43 | -4 | · | ·
C[C@@H]1CN([C@@H](C)CO)C(=O)CCCn2nncc2CO[C@H]1CN(C)C(=O)Oc1cccc2ccccc12 | -2 | -3 | · | 10 | -1 | -7 | · | ·
Oc1c(Cl)cc(Cl)cc1CN1CCN(Cc2ccccc2)CC1 | 1 | -1 | 0 | · | 4 | -6 | · | ·
Cc1nc2cc(OC(=O)N(C)Cc3cccc(-c4ccncc4)c3)ccc2s1 | · | · | · | · | 67 | · | 62 | 54
CN(C)C1C(=O)C(C(N)=O)=C(O)C2(O)C(=O)C3=C(O)c4c(O)cccc4C(C)(O)C3C(O)C12 (centres undefined) | 16* | -4 | 6 | 63* | -36 | · | · | · | GAA30 counter=33*;GAA850 confirm=11*
O=C(NCCN1CCC2(CC1)C(=O)NCN2c1ccccc1)c1ccc2ccccc2c1 | · | · | · | ? | · | -5 | · | ·
C=C1C(=O)OC2CC(C)C3C=CC(=O)C3(C)C(O)C12 (centres undefined) | -16 | 3 | · | · | 92* | · | 99* | 41
CN(Cc1cccc(-c2ccncc2)c1)C(=O)Oc1ccccc1Cc1ccccc1 | · | · | · | · | 81* | · | 80* | 79*
SMILES | GAA850 FXN act | V-ATPase pHluor | NR2E3 ag-1 | HIV Env fusion | NR2E3 ag-2 | GalR3 antag | NR2E3 ag confirm | VP16 counter | others
CC1CCN(CCc2nc3ccccc3[nH]2)CC1 | 3 | -2 | 0 | 1 | -1 | -7 | · | ·
N#CCCC#N | · | · | · | · | · | 0 | · | ·
C=C1C(=O)O[C@@H]2C[C@@H](C)[C@@H]3C4OC4C(=O)[C@@]3(C)[C@@H](O)[C@H]12 (some centres undefined) | -14 | 3 | -4 | -341 | 77* | 0 | -11 | 2
C=C1C(=O)O[C@H]2C[C@@H](C)[C@@H]3C=CC(=O)[C@@]3(C)C[C@H]12 | · | · | -5 | -193 | · | -5 | · | ·
C=C1C(=O)O[C@@H]2C[C@@H](C)[C@@H]3C=CC(=O)[C@@]3(C)[C@@H](OC(=O)CC(=O)O[C@H]3[C@@H]4C(=C)C(=O)O[C@@H]4C[C@@H](C)[C@@H]4C=CC(=O)[C@]43C)[C@H]12 | -14 | 3 | 2 | 109* | 96* | -8 | 101* | 97*
O=C(O)[C@H]1[C@H](CO)[C@H]2Cn3c(ccc(-c4ccc(F)cc4)c3=O)[C@@H]1N2CC1CCCCC1 | · | · | · | -4[16.7 µM] | · | · | · | ·
CCCCn1c(=O)c(C(=O)Nc2ncccc2C)c(O)c2ccccc21 | 1 | 0 | 5 | ? | -33 | -8 | · | ·
